# Measured values taken from ChEMBL document CHEMBL2413066, “Molecular docking guided structure based design of symmetrical N,N'-disubstituted urea/thiourea as HIV-1 gp120-CD4 binding inhibitors” (Bioorg Med Chem, 2013).
# Assay: Inhibition of HIV-1 gp120-CD4 (unknown origin) interaction
# Set-up: species or system Human immunodeficiency virus 1
# Method in brief: (§1)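 Capture ELISA for gp120–CD4 binding. Compounds diluted in diluent buffer over 0.1–1000 ng/ml and added with positive reference CD4 (1000 ng/ml). The CD4 standard ran in twofold dilutions from 1000 to 0.5 ng/ml. Incubation 1 h at room temperature, three washes, then conjugate at 1:100 for 1 h. TMB for 10 min, reaction stopped, absorbance read at 450 nm; IC50 derived.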
row,pIC50,Compound
1,7.588,COc1ncc(OC)c2c(C(=O)C(=O)N3CCN(C(=O)c4ccccc4)CC3)c[nH]c12
2,6.432,C[C@H]1CN(C(=O)c2ccccc2)CCN1S(=O)(=O)c1c[nH]c2c(F)ccc(F)c12
3,5.041,C[C@H]1CN(C(=O)c2cnccn2)CCN1S(=O)(=O)c1c[nH]c2ncccc12
4,6.208,C[C@H]1CN(C(=O)c2ccccc2)CCN1S(=O)(=O)c1c[nH]c2c(-n3nccn3)ncc(F)c12
5,5.721,Cc1csc(C(=O)N2CCN(S(=O)(=O)c3c[nH]c4ncccc34)[C@@H](C)C2)c1
6,6.824,C[C@H]1CN(C(=O)c2ccccc2)CCN1S(=O)(=O)c1c[nH]c2c(-n3cncn3)nccc12
7,7.097,C[C@H]1CN(C(=O)c2ccccc2)CCN1S(=O)(=O)c1c[nH]c2c(-n3ccnc3)nccc12
8,5.481,C[C@H]1CN(C(=O)c2ccccn2)CCN1S(=O)(=O)c1c[nH]c2ncccc12
9,6.699,C[C@@H]1CN(C(=O)c2ccccc2)CCN1S(=O)(=O)c1c[nH]c2c(-n3nccn3)ccc(F)c12
10,7.444,C[C@H]1CN(C(=O)c2ccccc2)CCN1S(=O)(=O)c1c[nH]c2c(-n3ccnc3)ncc(F)c12
11,6.699,C[C@H]1CN(C(=O)c2ccccc2)CCN1S(=O)(=O)c1c[nH]c2cccc(F)c12
12,5.523,C[C@H]1CN(C(=O)c2cc3ccccc3o2)CCN1S(=O)(=O)c1c[nH]c2ncccc12
13,4.886,C[C@@H]1CN(S(=O)(=O)c2c[nH]c3ncccc23)CCN1C(=O)c1ccccc1
14,6.284,C[C@H]1CN(C(=O)c2csc(N)n2)CCN1S(=O)(=O)c1c[nH]c2ncccc12
15,8.301,COc1ncc(OC)c2c(C(=O)C(=O)N3CCN(C(=O)c4ccccc4)C[C@@H]3C)c[nH]c12
16,5.328,C[C@H]1CN(C(=O)c2ccccc2)CCN1S(=O)(=O)c1c[nH]c2c(F)c(F)c(F)c(F)c12
17,6.284,O=C(C(=O)N1CCN(C(=O)c2ccccc2)CC1)c1c[nH]c2ncccc12
18,6.367,C[C@H]1CN(C(=O)c2ccccc2)CCN1S(=O)(=O)c1c[nH]c2ccccc12
19,6.377,C[C@H]1CN(C(=O)c2csc(Br)n2)CCN1S(=O)(=O)c1c[nH]c2ncccc12
20,7.523,C[C@H]1CN(C(=O)c2ccccc2)CCN1C(=O)C(=O)c1c[nH]c2ncccc12
21,4.657,O=C(c1ccccc1)N1CCN(S(=O)(=O)c2c[nH]c3ncccc23)CC1
22,5.62,C[C@H]1CN(C(=O)c2ccn(C)n2)CCN1S(=O)(=O)c1c[nH]c2ncccc12
23,6.824,C[C@H]1CN(C(=O)c2ccccc2)CCN1S(=O)(=O)c1c[nH]c2c(-n3ccnn3)ccc(F)c12
24,6.066,C[C@H]1CN(C(=O)c2ccccc2)CCN1S(=O)(=O)c1c[nH]c2ncccc12
25,6.301,C[C@H]1CN(C(=O)c2ccccc2)CCN1S(=O)(=O)c1c[nH]c2c(-n3cncn3)ccc(F)c12
26,4.796,CC[C@H]1CN(C(=O)c2ccccc2)CCN1S(=O)(=O)c1c[nH]c2ncccc12
27,5.638,Cc1ccc(C(=O)N2CCN(S(=O)(=O)c3c[nH]c4ncccc34)[C@@H](C)C2)s1
28,8.097,COc1cc[nH]c2ncc(C(=O)C(=O)N3CCN(C(=O)c4ccccc4)C[C@@H]3C)c1-2
29,5.372,COc1cccc2[nH]cc(S(=O)(=O)N3CCN(C(=O)c4ccccc4)C[C@@H]3C)c12
30,5.444,C[C@H]1CN(C(=O)c2ccccc2)CCN1S(=O)(=O)c1c[nH]c2ccc(F)cc12

# Assay: Inhibition of HIV1 gp120-CD4 (unknown origin) interaction after 1 hr by ELISA
# Set-up: species or system Human immunodeficiency virus 1
# Method in brief: as §1
row,IC50,Compound
1,0.247 µM,O=C(NCc1nc2ccccc2[nH]1)NCc1nc2ccccc2[nH]1
2,0.197 µM,O=C(Nc1ccc(Cc2nc3ccccc3[nH]2)cc1)Nc1ccc(Cc2nc3ccccc3[nH]2)cc1
3,0.013 µM,S=C(NCc1nc2ccccc2[nH]1)NCc1nc2ccccc2[nH]1
4,0.149 µM,S=C(Nc1ccc(Cc2nc3ccccc3[nH]2)cc1)Nc1ccc(Cc2nc3ccccc3[nH]2)cc1
5,0.126 µM,S=C(Nc1ccc(-c2nc3ccccc3[nH]2)cc1)Nc1ccc(-c2nc3ccccc3[nH]2)cc1
6,0.188 µM,O=C(Nc1ccc(-c2nc3ccccc3[nH]2)cc1)Nc1ccc(-c2nc3ccccc3[nH]2)cc1
